The source of these data is ChEMBL document CHEMBL1137866, “N-(1-Benzylpyrrolidin-3-yl)arylbenzamides as potent and selective human dopamine D4 antagonists” (Bioorg Med Chem Lett, 2004).

In test [1] the target is T1, D(2) dopamine receptor (Homo sapiens, UniProt P14416). As to the kind of experiment: Ability to displace [3H]spiperone from human Dopamine receptor D2S stably transfected in GH4C1 (rat pituitary) cells. The test is classed as cell-based, Pituitary gland cell. A digest of the protocol:
(§1)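 Radioligand binding on stably transfected cell lines: hD4 (D4.2 subtype) in HEK […] cells and hD2 (short isoform) in GH4C1 rat pituitary cells. Ki derived by Cheng–Prusoff transformation, reported as mean of at least two determinations ± SEM.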

The target of test [2] is T2, D(4) dopamine receptor (Homo sapiens, UniProt P21917).
T2 sequence (P21917 whole entry): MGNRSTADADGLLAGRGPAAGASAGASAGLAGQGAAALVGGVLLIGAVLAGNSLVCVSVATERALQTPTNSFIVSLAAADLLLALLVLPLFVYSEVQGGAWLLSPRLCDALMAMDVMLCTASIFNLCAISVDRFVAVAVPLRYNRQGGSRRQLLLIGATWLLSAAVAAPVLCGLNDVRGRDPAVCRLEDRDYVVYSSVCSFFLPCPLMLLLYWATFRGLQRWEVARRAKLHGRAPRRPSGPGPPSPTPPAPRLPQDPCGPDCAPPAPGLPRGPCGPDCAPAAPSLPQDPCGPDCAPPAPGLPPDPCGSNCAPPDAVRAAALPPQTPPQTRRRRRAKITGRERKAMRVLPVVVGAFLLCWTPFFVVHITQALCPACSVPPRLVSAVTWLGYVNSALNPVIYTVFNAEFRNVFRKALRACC
As to the kind of experiment: Ability to displace [3H]spiperone from human Dopamine receptor D4.2 stably transfected in human embryonic kidney […] cells. A digest of the protocol:
as §1

The target in test [3] is T2, D(4) dopamine receptor. As to the kind of experiment: Inhibitory concentration required to reverse the dopamine inhibition of forskolin-stimulated adenyl cyclase activity in CHO cells stably expressing hD4 receptor. The test is classed as functional, cell-based.
Test [4] addresses T3, Adrenergic receptor alpha-1 (Rattus norvegicus, UniProt P15823+P23944+P43140).
T3 sequence (P15823 whole entry): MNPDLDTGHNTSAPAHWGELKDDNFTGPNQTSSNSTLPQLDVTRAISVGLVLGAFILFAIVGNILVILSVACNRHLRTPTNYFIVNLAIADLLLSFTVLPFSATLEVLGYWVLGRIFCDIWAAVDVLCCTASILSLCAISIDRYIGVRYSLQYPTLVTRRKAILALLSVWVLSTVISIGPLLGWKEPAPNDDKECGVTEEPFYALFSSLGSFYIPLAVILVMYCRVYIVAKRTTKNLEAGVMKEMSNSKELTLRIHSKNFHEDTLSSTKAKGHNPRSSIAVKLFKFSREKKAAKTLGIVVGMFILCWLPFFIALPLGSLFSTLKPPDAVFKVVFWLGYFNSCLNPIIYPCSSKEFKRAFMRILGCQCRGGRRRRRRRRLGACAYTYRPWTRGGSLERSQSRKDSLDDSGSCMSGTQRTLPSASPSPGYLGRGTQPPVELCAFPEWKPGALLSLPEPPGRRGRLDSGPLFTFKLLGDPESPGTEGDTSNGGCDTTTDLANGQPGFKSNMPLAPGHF
T3 sequence (P23944 whole entry): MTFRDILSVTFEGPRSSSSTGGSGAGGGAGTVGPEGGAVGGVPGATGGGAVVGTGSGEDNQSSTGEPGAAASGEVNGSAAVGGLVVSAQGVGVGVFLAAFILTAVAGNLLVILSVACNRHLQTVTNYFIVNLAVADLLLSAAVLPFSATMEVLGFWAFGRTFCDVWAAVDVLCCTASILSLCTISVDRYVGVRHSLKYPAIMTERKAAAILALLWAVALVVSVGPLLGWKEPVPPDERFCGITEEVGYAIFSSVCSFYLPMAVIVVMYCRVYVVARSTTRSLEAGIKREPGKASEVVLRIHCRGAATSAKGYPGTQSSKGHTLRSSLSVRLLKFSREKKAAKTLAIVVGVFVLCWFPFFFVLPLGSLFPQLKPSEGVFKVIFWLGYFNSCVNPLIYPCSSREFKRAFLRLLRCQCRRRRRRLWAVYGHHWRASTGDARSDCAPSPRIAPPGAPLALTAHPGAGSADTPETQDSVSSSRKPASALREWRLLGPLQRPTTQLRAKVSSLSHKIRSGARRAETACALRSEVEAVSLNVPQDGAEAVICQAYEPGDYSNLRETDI
T3 sequence (P43140 whole entry): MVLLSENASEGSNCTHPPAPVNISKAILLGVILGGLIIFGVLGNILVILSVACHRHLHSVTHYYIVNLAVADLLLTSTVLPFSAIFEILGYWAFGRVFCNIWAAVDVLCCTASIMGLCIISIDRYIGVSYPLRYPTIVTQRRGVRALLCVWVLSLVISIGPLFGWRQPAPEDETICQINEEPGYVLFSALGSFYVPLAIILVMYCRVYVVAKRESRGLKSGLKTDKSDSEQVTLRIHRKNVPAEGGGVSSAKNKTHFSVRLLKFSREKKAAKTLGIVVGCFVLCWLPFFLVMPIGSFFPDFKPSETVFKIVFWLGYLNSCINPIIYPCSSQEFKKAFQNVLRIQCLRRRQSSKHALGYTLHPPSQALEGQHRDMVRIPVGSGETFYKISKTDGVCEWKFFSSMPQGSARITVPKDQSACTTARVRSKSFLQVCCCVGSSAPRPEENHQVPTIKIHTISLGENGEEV
Kind of test: Binding affinity towards Alpha-1 adrenergic receptor using 7-methoxy-[3H]-prazosin as radioligand in rat frontal cortex tissue. The test is classed as tissue-based. A digest of the protocol: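 Rat frontal cortex tissue as α1 receptor source, 7-methoxy-[3H]-prazosin as radioligand, clozapine as reference. Ki obtained by Cheng–Prusoff transformation; mean of at least two determinations ± SEM.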

Test [5] addresses T1, D(2) dopamine receptor. Kind of test: Inhibition of [3H]spiperone binding to human Dopamine receptor D2S stably transfected in GH4C1 (rat pituitary) cells at 100 nM. The following applies: Pituitary gland cell.
Test [6] deals with T4, Adrenergic receptor alpha-1 (Rattus norvegicus) (UniProt P15823+P23944+P43140). Kind of test: Inhibition of 7-methoxy-[3H]-prazosin binding to Alpha-1 adrenergic receptor in rat frontal cortex tissue at 100 nM.
The target of test [7] is T5, D(4) dopamine receptor (Homo sapiens) (UniProt P21917).
T5 sequence (whole entry): T2 sequence (P21917 whole entry)
Kind of test: Inhibition of [3H]spiperone binding to human Dopamine receptor D4.2 stably transfected in human embryonic kidney […] cells at 100 nM.

Test [8] addresses T1, D(2) dopamine receptor. As to the kind of experiment: Inhibition of [3H]spiperone binding to human Dopamine receptor D2S stably transfected in GH4C1 (rat pituitary) cells at 100 nM; IA denotes inactive. The following applies: Pituitary gland cell.
Test [9] has as its target T4, Adrenergic receptor alpha-1 (Rattus norvegicus). Kind of test: Inhibition of 7-methoxy-[3H]-prazosin binding to Alpha-1 adrenergic receptor in rat frontal cortex tissue at 100 nM; IA denotes inactive.

Activity calls are given as the source filed them. No cut-off for these calls is given here.

T1 sequence (P14416 whole entry, canonical isoform): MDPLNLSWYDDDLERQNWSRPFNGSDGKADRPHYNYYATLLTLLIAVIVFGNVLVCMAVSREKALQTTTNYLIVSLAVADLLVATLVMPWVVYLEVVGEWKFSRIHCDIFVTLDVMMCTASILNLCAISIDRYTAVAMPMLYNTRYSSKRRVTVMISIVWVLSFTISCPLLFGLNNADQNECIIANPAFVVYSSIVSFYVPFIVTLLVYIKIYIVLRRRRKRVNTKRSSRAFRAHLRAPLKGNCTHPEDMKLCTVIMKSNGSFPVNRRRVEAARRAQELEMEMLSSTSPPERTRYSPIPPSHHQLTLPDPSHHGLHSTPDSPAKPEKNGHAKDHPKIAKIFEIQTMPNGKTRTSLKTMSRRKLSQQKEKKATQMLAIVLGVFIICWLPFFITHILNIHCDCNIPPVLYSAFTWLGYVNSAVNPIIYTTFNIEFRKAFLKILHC

With `O=Cc1ccccc1-c1ccc(C(=O)NC2CCN(Cc3ccccc3)C2)cc1` (configuration not stated), the Ki (commonly the equilibrium dissociation constant of an inhibitor or competing ligand from its target) was 3100 nM at D(2) dopamine receptor [1] and 36 nM on D(4) dopamine receptor [2].
In the case of `Nc1cccc(-c2ccc(C(=O)NC3CCN(Cc4ccccc4)C3)cc2)c1` (configuration not stated), the Ki on D(2) dopamine receptor [1] amounted to 5000 nM; at D(4) dopamine receptor [2], 24 nM.
Consider `O=C(NC1CCN(Cc2ccccc2)C1)c1ccc(-c2ccccc2)cc1` (configuration not stated), for which the Ki at D(2) dopamine receptor [1] stood at 600 nM; at D(4) dopamine receptor [2], 3 nM. On D(4) dopamine receptor [3], the IC50 – broadly, the concentration that gives 50% inhibition – stood at 1500 nM.
Turning to `O=Cc1ccc(-c2ccc(C(=O)NC3CCN(Cc4ccccc4)C3)cc2)cc1` (configuration not stated), the Ki on D(2) dopamine receptor [1] is 3700 nM; at D(4) dopamine receptor [2], 70 nM.
For `O=C(NC1CCN(Cc2ccccc2)C1)c1ccc(-c2ccc(Cl)cc2)cc1` (configuration not stated), in that order: 2600 nM and 5 nM.
For the molecule `O=C(N[C@@H]1CCN(Cc2ccccc2)C1)c1ccc(-c2cccs2)cc1`, the Ki at D(2) dopamine receptor [1] stood at 1500 nM; at D(4) dopamine receptor [2], 24 nM; in test [4] it was 330 nM.
As to `O=C(NC1CCN(Cc2ccccc2)C1)c1ccc(-c2cccc(F)c2)cc1` (configuration not stated), the values for the Ki on D(2) dopamine receptor [1] and at D(4) dopamine receptor [2] were 4000 nM and 17 nM, respectively.
For the molecule `O=C(N[C@H]1CCN(Cc2ccccc2)C1)c1cccc(-c2cccs2)c1`, the Ki at D(2) dopamine receptor [1] was 60 nM; on D(4) dopamine receptor [2], 1.5 nM; in test [4] it was 160 nM.
For `O=C(N[C@@H]1CCN(Cc2ccccc2)C1)c1cccc(-c2ccsc2)c1`, in that order: 94 nM, 3.4 nM and 170 nM.
Consider `O=C(NC1CCN(Cc2ccccc2)C1)c1ccc(-c2ccc(F)cc2)cc1` (configuration not stated), for which the results for the Ki at D(2) dopamine receptor [1] and on D(4) dopamine receptor [2] were 120 nM and 8 nM, respectively.
For `O=C(NC1CCN(Cc2ccccc2)C1)c1ccc(-c2ccc(C(F)(F)F)cc2)cc1` (configuration not stated), in that order: 8000 nM and 17 nM.
For `CSc1ccc(-c2ccc(C(=O)NC3CCN(Cc4ccccc4)C3)cc2)cc1` (configuration not stated), in that order: 4000 nM and 17 nM.
Regarding `CN(C(=O)c1ccc(-c2ccsc2)cc1)[C@H]1CCN(Cc2ccccc2)C1`, the inhibition (as a rule, the percentage by which the read-out fell short of the control) at D(2) dopamine receptor [5] came out at 7.4%; in [6], 0.29%; in test [7], 40%.
For `O=C(N[C@@H]1CCN(Cc2ccccc2)C1)c1ccc(-c2ccsc2)cc1`, the Ki at D(2) dopamine receptor [1] is 900 nM; at D(4) dopamine receptor [2], 18 nM; in [4], 170 nM.
`O=C(N[C@H]1CCN(Cc2ccccc2)C1)c1cccc(-c2ccsc2)c1`: the Ki on D(2) dopamine receptor [1] was 70 nM; at D(4) dopamine receptor [2], 2 nM; in test [4] it was 140 nM.
The like results for `O=C(N[C@H]1CCN(Cc2ccccc2)C1)c1ccc(-c2ccsc2)cc1` were, in that order, 1000 nM, 2 nM and 610 nM.
`O=C(NC1CCN(Cc2ccccc2)C1)c1ccc(-c2ccsc2)cc1` (configuration not stated): the Ki on D(2) dopamine receptor [1] was found to be 1200 nM; on D(4) dopamine receptor [2], 2 nM.
In the case of `O=S(=O)(N[C@H]1CCN(Cc2ccccc2)C1)c1ccc(-c2cccs2)cc1`, the inhibition result (on D(2) dopamine receptor [8]; in test [9]) was “inactive” each time. The molecule also displayed an inhibition in test [7] of 13%.
With `O=C(NC1CCN(Cc2ccccc2)C1)c1cccc(-c2ccccc2)c1` (configuration not stated), the figures for the Ki at D(2) dopamine receptor [1] and at D(4) dopamine receptor [2] were 150 nM and 4 nM, respectively.
In the case of `O=C(N[C@H]1CCN(Cc2ccccc2)C1)c1ccc(-c2cccs2)cc1`, the figures for the Ki (at D(2) dopamine receptor [1]; at D(4) dopamine receptor [2]; in test [4]) were 980 nM, 3 nM and 1200 nM, respectively.
With `O=C(NC1CCN(Cc2ccccc2)C1)c1ccc(-c2cccs2)cc1` (configuration not stated), the values for the Ki on D(2) dopamine receptor [1] and on D(4) dopamine receptor [2] were 840 nM and 3 nM, respectively.
